Laboratory results: ChEMBL document CHEMBL2021777 (J Med Chem, 2012)
pIC50, pKi: −log10 of the molar value. Activity calls are given as the source filed them. No cut-off for these calls is given here.

Tests used:
[1] = target: Neuronal acetylcholine receptor; alpha4/beta2 (Rattus norvegicus, UniProt P09483+P12390); experiment: Displacement of [3H] epibatidine from rat alpha4beta2* nAChR in rat forebrain by beta scintillation counting
[2] = organism: Rattus norvegicus; experiment: Selectivity ratio of Ki for rat alpha3beta4 to Ki for rat alpha4beta2
Summary of the method: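 Ki values from [3H]epibatidine competition binding at heterologously expressed rat nAChR subtypes, using the PDSP protocol; selectivity taken as the α3β4/α4β2 Ki ratio.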

[3] = target: T1, Neuronal acetylcholine receptor; alpha4/beta2 (Homo sapiens, UniProt P17787+P43681); experiment: Antagonist activity at human alpha4beta2 nAChR expressed in SH-EP1 cells assessed as inhibition of carbamylcholine induced 86Rb+ ion efflux preincubated for 10 mins prior to carbamylcholine-induction measured after 5 mins by flip-plate technique; type: functional, cell-based
T1 sequence (P17787 whole entry): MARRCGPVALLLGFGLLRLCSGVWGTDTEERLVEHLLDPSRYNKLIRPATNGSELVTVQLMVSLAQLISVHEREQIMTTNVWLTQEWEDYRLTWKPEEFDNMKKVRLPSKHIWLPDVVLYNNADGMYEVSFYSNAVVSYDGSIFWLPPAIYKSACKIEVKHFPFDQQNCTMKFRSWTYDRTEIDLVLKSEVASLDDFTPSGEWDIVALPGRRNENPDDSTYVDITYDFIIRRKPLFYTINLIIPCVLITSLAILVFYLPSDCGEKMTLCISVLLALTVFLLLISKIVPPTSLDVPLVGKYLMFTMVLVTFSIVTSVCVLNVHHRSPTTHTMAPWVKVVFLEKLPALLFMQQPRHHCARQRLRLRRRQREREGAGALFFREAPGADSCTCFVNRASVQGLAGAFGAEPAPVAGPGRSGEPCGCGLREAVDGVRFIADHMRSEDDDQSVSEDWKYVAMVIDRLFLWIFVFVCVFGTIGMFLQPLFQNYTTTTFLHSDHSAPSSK
T1 sequence (P43681 whole entry): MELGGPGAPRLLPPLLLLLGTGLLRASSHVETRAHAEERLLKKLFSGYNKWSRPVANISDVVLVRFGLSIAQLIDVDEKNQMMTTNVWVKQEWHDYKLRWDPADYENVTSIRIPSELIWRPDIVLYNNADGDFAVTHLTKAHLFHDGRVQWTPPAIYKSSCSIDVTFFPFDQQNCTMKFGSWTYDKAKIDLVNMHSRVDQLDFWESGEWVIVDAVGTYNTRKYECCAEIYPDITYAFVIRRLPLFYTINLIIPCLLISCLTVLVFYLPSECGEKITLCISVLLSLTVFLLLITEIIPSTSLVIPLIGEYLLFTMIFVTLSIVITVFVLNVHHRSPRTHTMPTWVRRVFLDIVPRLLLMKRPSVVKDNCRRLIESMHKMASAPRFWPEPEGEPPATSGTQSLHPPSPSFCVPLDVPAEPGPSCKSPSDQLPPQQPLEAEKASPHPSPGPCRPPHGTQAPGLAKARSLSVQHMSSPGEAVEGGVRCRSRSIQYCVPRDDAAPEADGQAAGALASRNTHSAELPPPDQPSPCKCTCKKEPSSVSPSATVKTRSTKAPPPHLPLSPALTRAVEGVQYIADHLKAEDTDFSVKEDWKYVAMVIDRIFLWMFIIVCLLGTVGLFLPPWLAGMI
Summary of the method: (§1)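 SH-EP1 human epithelial cells stably transfected with separate human α4 and β2 subunit cDNAs express a mixed population of high-sensitivity (2:3 α4:β2) and low-sensitivity (3:2) α4β2-nAChRs. Cells were kept at low passage (1−26 from frozen stocks). Function was read as 86Rb+ ion flux.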

[4] = target: T1, Neuronal acetylcholine receptor; alpha4/beta2; experiment: Antagonist activity at human high sensitive and low sensitive alpha4beta2 nAChR expressed in SH-EP1 cells assessed as inhibition of carbamylcholine induced 86Rb+ ion efflux preincubated for 10 mins prior to carbamylcholine-induction measured after 5 mins by flip-plate technique relative to control; type: functional, cell-based; summary of the method: as §1
[5] = target: Acetylcholine receptor; alpha1/beta1/delta/gamma (Homo sapiens) (UniProt P02708+P07510+P11230+Q07001); experiment: Antagonist activity at human alpha1beta1gammadelta nAChR expressed in TE671/RD cells at 10 uM by 86Rb+ flux assay; type: functional, cell-based
Summary of the method: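 Human clonal TE671/RD cells endogenously express muscle-type α1*-nAChRs (α1, β1, γ, δ). Cells were kept at low passage (1−26 from frozen stocks). Function was read as 86Rb+ efflux, with agonist and antagonist modes tested up to 10 μM.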

[6] = target: 5-hydroxytryptamine receptor 2B (Homo sapiens) (UniProt P41595); experiment: Displacement of [3H]LSD from 5-HT2B at 10 uM
[7] = target: 5-hydroxytryptamine receptor 6 (Homo sapiens) (UniProt P50406); experiment: Displacement of [3H]LSD from 5-HT6 at 10 uM
Sequence of 5-hydroxytryptamine receptor 6 (Homo sapiens) (P50406 whole entry): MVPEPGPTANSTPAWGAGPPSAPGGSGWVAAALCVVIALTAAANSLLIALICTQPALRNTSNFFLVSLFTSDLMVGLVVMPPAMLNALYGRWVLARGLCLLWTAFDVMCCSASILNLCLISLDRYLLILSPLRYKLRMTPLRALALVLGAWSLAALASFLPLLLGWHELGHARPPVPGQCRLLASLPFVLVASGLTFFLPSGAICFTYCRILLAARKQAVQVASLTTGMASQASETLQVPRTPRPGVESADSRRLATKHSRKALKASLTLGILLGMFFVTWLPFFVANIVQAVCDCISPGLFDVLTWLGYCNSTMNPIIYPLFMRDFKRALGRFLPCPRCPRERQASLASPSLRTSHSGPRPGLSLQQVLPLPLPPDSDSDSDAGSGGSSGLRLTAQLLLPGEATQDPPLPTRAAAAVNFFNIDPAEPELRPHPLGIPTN

[8] = target: 5-hydroxytryptamine receptor 7 (Homo sapiens) (UniProt P34969); experiment: Displacement of [3H]LSD from 5-HT7 at 10 uM
[9] = target: D(1A) dopamine receptor (Homo sapiens) (UniProt P21728); experiment: Displacement of [3H][…] from D1 at 10 uM
Sequence of D(1A) dopamine receptor (Homo sapiens) (P21728 whole entry): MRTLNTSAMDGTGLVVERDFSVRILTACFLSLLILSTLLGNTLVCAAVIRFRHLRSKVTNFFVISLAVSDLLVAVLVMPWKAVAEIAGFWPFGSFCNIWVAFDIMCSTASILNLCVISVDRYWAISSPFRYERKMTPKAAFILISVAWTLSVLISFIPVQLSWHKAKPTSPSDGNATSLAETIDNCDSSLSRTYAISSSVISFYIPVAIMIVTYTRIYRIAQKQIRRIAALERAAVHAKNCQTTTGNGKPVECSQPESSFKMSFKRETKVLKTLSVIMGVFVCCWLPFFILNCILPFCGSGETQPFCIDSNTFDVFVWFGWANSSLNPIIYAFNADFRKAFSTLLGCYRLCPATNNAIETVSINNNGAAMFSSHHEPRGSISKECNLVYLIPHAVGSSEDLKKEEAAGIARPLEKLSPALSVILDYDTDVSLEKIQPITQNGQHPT

[10] = target: Beta-3 adrenergic receptor (Homo sapiens) (UniProt P13945); experiment: Displacement of [125I]Iodopindolol from beta3 adrenergic receptor at 10 uM
Sequence of Beta-3 adrenergic receptor (Homo sapiens) (P13945 whole entry, looked up): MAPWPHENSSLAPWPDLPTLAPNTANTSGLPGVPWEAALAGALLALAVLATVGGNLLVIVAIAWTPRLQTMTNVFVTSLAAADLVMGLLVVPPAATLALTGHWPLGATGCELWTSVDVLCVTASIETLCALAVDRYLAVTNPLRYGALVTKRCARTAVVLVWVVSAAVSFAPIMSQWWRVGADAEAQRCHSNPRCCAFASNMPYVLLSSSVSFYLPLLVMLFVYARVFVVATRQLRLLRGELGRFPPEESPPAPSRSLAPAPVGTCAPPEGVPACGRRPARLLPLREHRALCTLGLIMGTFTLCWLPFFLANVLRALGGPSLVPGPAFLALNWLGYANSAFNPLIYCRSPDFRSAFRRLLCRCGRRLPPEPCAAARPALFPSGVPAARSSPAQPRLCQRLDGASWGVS

[11] = target: Histamine H1 receptor (Homo sapiens) (UniProt P35367); experiment: Displacement of [3H]Pyrilamine from H1 histamine receptor at 10 uM
Sequence of Histamine H1 receptor (Homo sapiens) (P35367 whole entry): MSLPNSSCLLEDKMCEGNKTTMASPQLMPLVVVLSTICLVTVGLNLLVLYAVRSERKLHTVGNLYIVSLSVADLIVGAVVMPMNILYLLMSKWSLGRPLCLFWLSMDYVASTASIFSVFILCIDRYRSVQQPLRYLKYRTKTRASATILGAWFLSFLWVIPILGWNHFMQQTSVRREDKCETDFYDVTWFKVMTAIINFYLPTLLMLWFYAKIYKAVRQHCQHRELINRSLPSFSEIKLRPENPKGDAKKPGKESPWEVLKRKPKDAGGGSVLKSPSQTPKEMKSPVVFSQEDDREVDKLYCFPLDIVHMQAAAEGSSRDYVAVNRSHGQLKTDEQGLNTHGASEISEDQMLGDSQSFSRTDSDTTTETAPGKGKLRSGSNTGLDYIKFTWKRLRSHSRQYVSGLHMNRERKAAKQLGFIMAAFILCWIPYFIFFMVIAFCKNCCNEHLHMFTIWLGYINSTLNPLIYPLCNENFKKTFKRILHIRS

[12] = target: T2, Muscarinic acetylcholine receptor M2 (Homo sapiens) (UniProt P08172); experiment: Displacement of [3H]QNB from M2 receptor at 10 uM
T2 sequence (whole entry): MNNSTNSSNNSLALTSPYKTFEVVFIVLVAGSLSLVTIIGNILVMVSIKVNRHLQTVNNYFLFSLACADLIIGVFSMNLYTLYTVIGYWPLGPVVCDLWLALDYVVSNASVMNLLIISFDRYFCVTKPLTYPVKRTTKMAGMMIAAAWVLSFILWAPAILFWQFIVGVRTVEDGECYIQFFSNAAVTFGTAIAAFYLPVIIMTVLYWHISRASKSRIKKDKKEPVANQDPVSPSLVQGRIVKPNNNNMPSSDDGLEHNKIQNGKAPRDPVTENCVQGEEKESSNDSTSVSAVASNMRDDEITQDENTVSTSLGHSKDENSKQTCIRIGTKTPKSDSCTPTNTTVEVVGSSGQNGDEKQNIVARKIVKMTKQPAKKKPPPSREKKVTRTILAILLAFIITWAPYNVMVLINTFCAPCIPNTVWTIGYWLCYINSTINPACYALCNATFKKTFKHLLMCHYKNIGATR

[13] = target: T3, Muscarinic acetylcholine receptor M4 (Homo sapiens) (UniProt P08173); experiment: Displacement of [3H]QNB from M4 receptor at 10 uM
T3 sequence (whole entry): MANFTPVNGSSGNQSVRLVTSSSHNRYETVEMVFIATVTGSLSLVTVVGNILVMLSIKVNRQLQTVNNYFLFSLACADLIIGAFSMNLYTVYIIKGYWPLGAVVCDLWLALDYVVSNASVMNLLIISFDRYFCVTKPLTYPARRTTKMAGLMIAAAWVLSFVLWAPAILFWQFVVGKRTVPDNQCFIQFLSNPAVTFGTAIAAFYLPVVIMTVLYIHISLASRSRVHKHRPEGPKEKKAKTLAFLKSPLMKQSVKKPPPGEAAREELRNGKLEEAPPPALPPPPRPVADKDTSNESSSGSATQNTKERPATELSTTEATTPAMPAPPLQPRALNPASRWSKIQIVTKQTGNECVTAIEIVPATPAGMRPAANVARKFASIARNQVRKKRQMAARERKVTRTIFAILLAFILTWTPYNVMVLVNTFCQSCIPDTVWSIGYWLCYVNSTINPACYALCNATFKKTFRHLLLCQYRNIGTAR

[14] = target: Sigma non-opioid intracellular receptor 1 (Homo sapiens) (UniProt Q99720); experiment: Displacement of [3H]Pentazocine from sigma1 receptor at 10 uM
Sequence of Sigma non-opioid intracellular receptor 1 (Homo sapiens) (Q99720 whole entry): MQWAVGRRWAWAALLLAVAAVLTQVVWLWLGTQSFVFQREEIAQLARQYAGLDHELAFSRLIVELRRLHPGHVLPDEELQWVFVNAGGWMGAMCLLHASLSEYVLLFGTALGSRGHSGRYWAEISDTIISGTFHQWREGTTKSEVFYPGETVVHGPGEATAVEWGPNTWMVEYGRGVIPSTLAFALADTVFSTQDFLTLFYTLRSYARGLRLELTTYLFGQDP

[15] = Displacement of [3H]DTG from sigma2 receptor at 10 uM
[16] = target: Cytochrome P450 2C9 (Homo sapiens, UniProt P11712); experiment: Inhibition of CYP2C9 up to 10 uM; type: ADME
Sequence of Cytochrome P450 2C9 (P11712 whole entry, canonical isoform): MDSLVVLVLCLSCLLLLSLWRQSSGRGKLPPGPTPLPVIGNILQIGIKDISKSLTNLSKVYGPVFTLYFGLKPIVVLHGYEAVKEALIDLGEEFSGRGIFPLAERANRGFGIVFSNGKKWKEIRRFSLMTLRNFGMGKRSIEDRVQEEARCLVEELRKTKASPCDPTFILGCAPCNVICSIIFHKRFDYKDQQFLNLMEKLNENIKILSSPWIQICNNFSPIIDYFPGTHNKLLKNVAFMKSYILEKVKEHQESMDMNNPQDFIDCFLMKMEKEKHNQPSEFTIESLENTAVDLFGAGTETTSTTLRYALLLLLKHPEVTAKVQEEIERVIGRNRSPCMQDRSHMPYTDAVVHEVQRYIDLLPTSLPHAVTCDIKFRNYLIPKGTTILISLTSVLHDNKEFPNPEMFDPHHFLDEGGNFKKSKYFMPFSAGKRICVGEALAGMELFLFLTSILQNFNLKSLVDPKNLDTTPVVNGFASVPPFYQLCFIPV
Summary of the method: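 Percent inhibition of CYP isoforms (CYP1A, CYP2C9, CYP2C19, CYP2D6, CYP3A; CYP1A2 reported) with test compound at concentrations up to 10 μM.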

[17] = target: hERG (KCNH2) (Homo sapiens, UniProt Q12809); experiment: Inhibition of human ERG expressed in CHO cells at 10 uM by patch clamp electrophysiology assay; type: cell-based; conditions: CHO cells expressing human ERG
Summary of the method: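 Automated patch-clamp electrophysiology on hERG K+ channels in CHO cell lines; inhibition measured at three concentrations: 0.1, 1 and 10 μM.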

[18] = Displacement of [3H]Muscimol from GABA(A) at 10 uM
[19] = organism: Rattus norvegicus; experiment: Displacement of radioligand from benzodiazepine receptor in rat brain; type: tissue-based; conditions: concentration not given here

Sequence of Neuronal acetylcholine receptor; alpha4/beta2 (Rattus norvegicus, UniProt P09483+P12390) (P09483 whole entry): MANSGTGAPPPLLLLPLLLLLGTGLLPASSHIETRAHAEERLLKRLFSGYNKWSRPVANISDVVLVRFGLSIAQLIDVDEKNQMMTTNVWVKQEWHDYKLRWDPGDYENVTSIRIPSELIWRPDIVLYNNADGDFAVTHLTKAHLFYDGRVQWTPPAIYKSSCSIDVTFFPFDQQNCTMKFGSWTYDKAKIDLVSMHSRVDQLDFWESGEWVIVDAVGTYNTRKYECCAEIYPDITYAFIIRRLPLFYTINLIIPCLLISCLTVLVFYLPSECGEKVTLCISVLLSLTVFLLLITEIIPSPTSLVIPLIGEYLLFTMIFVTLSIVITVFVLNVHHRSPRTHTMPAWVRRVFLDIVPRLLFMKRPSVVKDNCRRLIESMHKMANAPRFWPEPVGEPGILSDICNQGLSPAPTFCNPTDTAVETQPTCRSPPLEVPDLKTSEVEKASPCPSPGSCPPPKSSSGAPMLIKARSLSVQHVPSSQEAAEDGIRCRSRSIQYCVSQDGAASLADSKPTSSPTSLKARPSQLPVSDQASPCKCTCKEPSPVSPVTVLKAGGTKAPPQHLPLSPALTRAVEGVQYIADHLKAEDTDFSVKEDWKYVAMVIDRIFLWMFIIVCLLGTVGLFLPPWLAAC
Sequence of Neuronal acetylcholine receptor; alpha4/beta2 (Rattus norvegicus, UniProt P09483+P12390) (P12390 whole entry): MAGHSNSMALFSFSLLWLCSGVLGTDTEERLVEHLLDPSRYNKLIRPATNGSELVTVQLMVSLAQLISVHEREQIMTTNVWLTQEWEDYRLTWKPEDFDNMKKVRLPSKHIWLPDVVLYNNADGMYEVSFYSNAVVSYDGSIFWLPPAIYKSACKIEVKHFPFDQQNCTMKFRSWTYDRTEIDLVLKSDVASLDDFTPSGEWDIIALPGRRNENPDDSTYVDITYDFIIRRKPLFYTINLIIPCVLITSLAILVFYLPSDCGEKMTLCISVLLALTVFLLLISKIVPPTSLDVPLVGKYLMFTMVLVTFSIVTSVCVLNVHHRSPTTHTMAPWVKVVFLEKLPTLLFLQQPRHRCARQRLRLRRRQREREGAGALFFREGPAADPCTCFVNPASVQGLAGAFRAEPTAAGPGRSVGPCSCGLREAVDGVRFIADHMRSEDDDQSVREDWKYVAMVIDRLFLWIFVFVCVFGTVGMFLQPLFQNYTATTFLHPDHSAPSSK

CNC(=O)OCC[C@H]1C[C@@H]1c1cncc(OC[C@@H]2CCN2)c1
pKi [1]: 8.77 | Ratio Ki [2]: > 100000 | pIC50 [3]: 7.74 | Efficacy [4]: 85% | Activity [5]: inactive | inhibition [6]: 48.7% | inhibition [7]: -6.4% | inhibition [8]: 32.1% | inhibition [9]: 2.1% | inhibition [10]: 10.6% | inhibition [11]: 30.5% | inhibition [12]: -0.6% | inhibition [13]: 29.2% | inhibition [14]: 3.9% | inhibition [15]: -4.2% | inhibition (INH) [16]: <= 25% | inhibition at 10 µM [17]: 16.6% | inhibition [18]: -1.1% | inhibition [19]: 2%

OCC[C@H]1C[C@@H]1c1cncc(OC[C@@H]2CCN2)c1
pKi [1]: 9.30 | Ratio Ki [2]: 65200 | pIC50 [3]: 8.03 | Efficacy [4]: 63% | Activity [5]: inactive | inhibition [6]: 18.2% | inhibition [7]: -7.1% | inhibition [8]: 24.9% | inhibition [9]: 51.2% | inhibition [10]: 24.3% | inhibition [11]: 41.4% | inhibition [12]: -8.4% | inhibition [13]: -3.7% | inhibition [14]: 0.5% | inhibition [15]: 10% | inhibition (INH) [16]: <= 25% | inhibition at 10 µM [17]: 19.1% | inhibition [18]: -2.5% | inhibition [19]: 29.2%

COCC[C@H]1C[C@@H]1c1cncc(OC[C@@H]2CCN2)c1
pKi [1]: 9.52 | Ratio Ki [2]: > 100000 | pIC50 [3]: 8.25 | Efficacy [4]: 71% | Activity [5]: inactive | inhibition [6]: 24.7% | inhibition [7]: 1.4% | inhibition [8]: 22.7% | inhibition [9]: 90.3% | inhibition [10]: 25.3% | inhibition [11]: -4.8% | inhibition [12]: 0.5% | inhibition [13]: 0.7% | inhibition [14]: 58.7% | inhibition [15]: 15% | inhibition (INH) [16]: <= 25% | inhibition at 10 µM [17]: 13.7% | inhibition [18]: 2% | inhibition [19]: 26.6%
